Data as given in PubChem BioAssay.
The source made the active and inactive calls.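 The calls were made as follows, unless noted: active = inhibition above 20% together with a positive visual image hit; inconclusive = visual image hit but inhibition not above 20%; inactive = no visual image hit.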

Columns and labels:
[1] = inhibitors of TNFa-induced NFkB p65 translocation, primary screen, imaging, HUVEC, MLSMR starter and 10KST1 sets (AID 438); details: HUVEC TNFa-induced p65 nuclear translocation; cell count: measured here: nuclei count (cytotoxicity indicator), at 2.08 µM; inhibition: at 2 µM, stronger effect = higher value, 0% TNFa-plus-vehicle, 100% no-TNFa wells;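 also: compound added about 3h40 before a 20 min TNFalpha stimulation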;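 as to inhibition: signal is the nuclear over cytoplasmic p65 intensity ratio per well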
[2] = inhibitors of mutant huntingtin aggregation, primary screen, imaging, exon1htt(103Q)mCFP cells, high-content imaging (AID 483;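 active = visual image review flags a hit and inhibition of aggregation exceeds 20%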;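 also: compound exposure lasted 3 days before fixation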;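 as to nuclei count: percent of the per-plate median nuclei count of sample wells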); details: exon1htt(103Q)mCFP cell line, aggregate imaging, at 2 µM; inhibition of aggregation: stronger effect = higher value; nuclei count: measured here: cell count, toxicity
[3] = inhibitors of E-selectin induction by TNFa, primary screen, imaging, HUVEC, immunofluorescence, MLSMR starter and 10KST1 sets (AID 487;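 active = visually confirmed hit in the image check and inhibition above 20%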;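 as to inhibition: signal is fraction of cell area covered by stained E-selectin grains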;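 as to nuclei count: 100% = median nuclei count of all wells on the same plate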); details: HUVEC TNFalpha-induced E-selectin immunofluorescence imaging, at 2 µM; inhibition: stronger effect = higher value; nuclei count: measured here: cell number, toxicity
[4] = target: Voltage-gated potassium channel subunit beta-2 (Rattus norvegicus) (UniProt P62483); experiment: KvBeta enzyme negative modulators, primary screen, biochemical, NADPH fluorescence (AID 622;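 active = fluorescence slope higher than the sample average by over 3 SD, cut at about -0.22 in these data, passing the limit was not always enough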;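 also: slope of raw intensity against log time taken from 70 to 1610 s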); details: recombinant KvBeta, 4-cyanobenzaldehyde reduction, at 10 µM, stronger effect = higher value
Chain of Voltage-gated potassium channel subunit beta-2 (Rattus norvegicus) (P62483 whole entry, looked up): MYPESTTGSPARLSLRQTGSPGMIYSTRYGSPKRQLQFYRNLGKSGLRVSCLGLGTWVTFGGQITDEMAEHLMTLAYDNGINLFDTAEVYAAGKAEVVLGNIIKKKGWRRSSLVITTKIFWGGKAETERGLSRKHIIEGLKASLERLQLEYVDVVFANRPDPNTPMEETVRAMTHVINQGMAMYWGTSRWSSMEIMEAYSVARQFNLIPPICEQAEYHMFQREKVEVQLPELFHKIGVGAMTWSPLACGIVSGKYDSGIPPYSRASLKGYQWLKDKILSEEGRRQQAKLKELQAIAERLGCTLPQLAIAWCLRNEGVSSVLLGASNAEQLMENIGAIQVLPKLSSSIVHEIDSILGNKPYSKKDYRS

[5] = target: Voltage-gated potassium channel subunit beta-2 (Rattus norvegicus) (UniProt P62483); experiment: KvBeta positive modulators, primary screen, biochemical, NADPH fluorescence (AID 623;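 active = NADPH fluorescence slope more negative than the mean of all samples by about 3 SD, 99.7% confidence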;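 also: fluorescence intensity change per second fitted from 20 to 320 s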); details: Recombinant KvBeta, NADPH fluorescence decrease slope, 10 min; at 10 µM; stronger effect = lower value
[6] = target: Alpha-2C adrenergic receptor (Homo sapiens) (UniProt P18825); experiment: modulators of alpha2C/GIRK thallium flux, primary screen, cell-based, HEK293 alpha2C/GIRK1/2 (AID 624;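 active = fluorescence slope after compound addition differing from the mean of all screened samples at 99.7% confidence, in either direction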;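 also: slope of fluorescence ratio to pre-addition baseline per second over 15 to 24 s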); details: thallium flux BTC fluorescence, at 10 µM, actives lie on both sides
Chain of Alpha-2C adrenergic receptor (Homo sapiens) (P18825 whole entry, looked up): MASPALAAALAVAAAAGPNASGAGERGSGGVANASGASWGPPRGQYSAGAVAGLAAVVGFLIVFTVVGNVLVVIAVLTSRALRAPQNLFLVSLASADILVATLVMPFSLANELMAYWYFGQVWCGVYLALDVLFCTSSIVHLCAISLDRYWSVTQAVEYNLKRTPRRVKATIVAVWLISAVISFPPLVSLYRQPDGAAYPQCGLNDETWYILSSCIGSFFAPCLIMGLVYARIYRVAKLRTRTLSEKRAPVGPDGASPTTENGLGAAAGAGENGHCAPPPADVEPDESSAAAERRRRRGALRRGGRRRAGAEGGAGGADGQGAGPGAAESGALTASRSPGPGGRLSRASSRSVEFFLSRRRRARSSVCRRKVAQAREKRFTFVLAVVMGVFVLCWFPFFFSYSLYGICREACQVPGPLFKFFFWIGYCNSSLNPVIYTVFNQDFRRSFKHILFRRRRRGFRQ

[7] = inhibitors of larval lipid processing in zebrafish, primary screen, whole organism, PED6 fluorescence, gall bladder and intestine (AID 686;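 active = a full or partial loss of lipid-probe fluorescence in the fish gall bladder, intestine or both, judged by eye; inactive = no fluorescence loss, or compound toxic to the fish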;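 also: larvae 5 to 7 days old with five fish per well; signal comes from phospholipase A2 cleavage of quenched PED6 carried via bile; overnight exposure to compound and PED6 before scoring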); details: Zebrafish larvae PED6 lipid processing, fluorescence scoring; screened at 20 µM (by protocol)
Summary of the method: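 Doses: 20 µM single dose. Test system: live zebrafish larvae aged 5-7 days, whole organism. Quantity: five larvae per well. Measured by: By-eye fluorescence microscopy. Reagent: ingested quenched lipid PED6 at 100 nM. Read-out: visual per-well fluorescence inhibition score. Times: overnight exposure of larvae to compound plus PED6.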

[8] = inhibitors of Sendai virus-induced IRF3 signaling, primary screen, TLR/RLR signaling modifier project, cell-based, Sendai virus stimulus, luciferase, 10K MLSCN set (AID 602276;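 active = inhibition at or above 50% at 10 µM; inactive = inhibition below 50%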;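 also: firefly luciferase from ISG56 promoter only with Renilla not read in this screen; 0% = Sendai virus plus DMSO and 100% = medium plus DMSO without virus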); details: HEK293 RL24 IRF3 luciferase reporter, at 10 µM, stronger effect = higher value
[9] = inhibitors of poly I:C-induced TLR3 signaling, primary screen, cell-based, poly I:C stimulus, luciferase, 10K MLSCN set (AID 602277;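 active = inhibition of the reporter signal at or above 50%; inactive = inhibition below 50%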); details: HEK293-TLR3 RL24 IRF3 luciferase reporter, at 10 µM, stronger effect = higher value

O=C(O)C(c1ccccc1)N1CCCC1 (stereo unspecified)
inactive: inhibition [1] 3.4% | inhibition of aggregation [2] -1.7% | inhibition [3] -110% | fluorescence slope [4] -0.291 | NADPH fluorescence slope [5] -6.9e-06 | slope [6] 0.00482 | outcome [7] | inhibition [8] 13% | inhibition [9] 8.7%
108%: nuclei count [2]
104%: nuclei count [3]
643: cell count [1]

CCCCCCC(c1c(C)n(C)n(-c2ccccc2)c1=O)c1c(C)n(C)n(-c2ccccc2)c1=O
102%: nuclei count [3]
272: cell count [1]
inactive: inhibition [1] -12.6% | inhibition of aggregation [2] 21% | inhibition [3] -39.4% | fluorescence slope [4] -0.407 | NADPH fluorescence slope [5] -5e-05 | slope [6] 0.00514 | outcome [7] | inhibition [8] 7.89% | inhibition [9] 7.24%
59.4%: nuclei count [2]

O=C(COc1ccc(S(=O)(=O)NC2CCCCC2)cc1)NCc1ccccn1
inactive: inhibition [1] -5.1% | inhibition of aggregation [2] -2.7% | inhibition [3] -8.3% | fluorescence slope [4] -0.401 | NADPH fluorescence slope [5] -1.8e-06 | slope [6] 0.00588 | outcome [7] | inhibition [8] -5.78% | inhibition [9] 1.29%
101%: nuclei count [2]
107%: nuclei count [3]
400: cell count [1]

O=C(NC1=NCCS1)c1ccc2c(c1)C(=O)N(Cc1ccco1)C2=O
96.6%: nuclei count [2]
111%: nuclei count [3]
447: cell count [1]
inactive: inhibition [1] 0% | inhibition of aggregation [2] 19.6% | inhibition [3] -60.7% | fluorescence slope [4] -0.387 | NADPH fluorescence slope [5] 2.7e-06 | slope [6] 0.00529 | outcome [7] | inhibition [8] 19.1% | inhibition [9] 24.4%

Cc1ccc(C)n1-c1ccc(-n2cnnn2)cc1
572: cell count [1]
inactive: inhibition [1] -1.6% | inhibition of aggregation [2] -8.3% | inhibition [3] -24.4% | fluorescence slope [4] -0.366 | NADPH fluorescence slope [5] -5.9e-05 | slope [6] 0.00396 | outcome [7] | inhibition [8] 8.71% | inhibition [9] 9.74%
86.5%: nuclei count [2]
50.8%: nuclei count [3]

COc1ccc(COC(=O)c2n[nH]c3ccccc23)cc1F
inactive: inhibition [1] 3.9% | inhibition of aggregation [2] -16% | inhibition [3] -1.8% | fluorescence slope [4] -0.444 | NADPH fluorescence slope [5] -5.5e-05 | slope [6] 0.00618 | outcome [7] | inhibition [8] -16.1% | inhibition [9] -49.8%
125%: nuclei count [2]
380: cell count [1]
107%: nuclei count [3]

O=C(NCCCN1CCN(Cc2ccccc2)CC1)C1CCN(c2nnc(-n3cccc3)s2)CC1
103%: nuclei count [2]
336: cell count [1]
inactive: inhibition [1] -11.8% | inhibition of aggregation [2] -22.5% | inhibition [3] -119% | fluorescence slope [4] -0.393 | NADPH fluorescence slope [5] -5e-05 | slope [6] 0.00457 | outcome [7] | inhibition [8] -19.7% | inhibition [9] -72%
126%: nuclei count [3]

CCn1c(SCC(=O)Nc2ccccc2N2CCCCC2)nc2c1c(=O)n(C)c(=O)n2C
89.4%: nuclei count [3]
490: cell count [1]
93.1%: nuclei count [2]
inactive: inhibition [1] -5.6% | inhibition of aggregation [2] 19.9% | inhibition [3] -15.6% | fluorescence slope [4] -0.338 | NADPH fluorescence slope [5] -6.7e-05 | slope [6] 0.00404 | outcome [7] | inhibition [8] 16.1% | inhibition [9] 18.7%

CC(=O)Nc1nnc(SCC(=O)NCC2CCCO2)s1 (stereo unspecified)
110%: nuclei count [3]
102%: nuclei count [2]
inactive: inhibition [1] 6% | inhibition of aggregation [2] -1.3% | inhibition [3] -123% | fluorescence slope [4] -0.413 | NADPH fluorescence slope [5] -3.1e-05 | slope [6] 0.00542 | outcome [7] | inhibition [8] -10.9% | inhibition [9] -9.89%
415: cell count [1]

O=C(CSc1n[nH]c(=O)[nH]c1=O)c1ccccc1
82%: nuclei count [2]
inactive: inhibition [1] -5.6% | inhibition of aggregation [2] 6.7% | inhibition [3] -33.2% | fluorescence slope [4] -0.34 | NADPH fluorescence slope [5] -4e-05 | slope [6] 0.00685 | outcome [7] | inhibition [8] 1.37% | inhibition [9] 0.379%
99.8%: nuclei count [3]
486: cell count [1]

O=C(/C=C/N1CCOCC1)c1ccc(-c2ccccc2)cc1
101%: nuclei count [3]
inactive: inhibition [1] -4.7% | inhibition of aggregation [2] 8.3% | inhibition [3] 33.9% | fluorescence slope [4] -0.398 | NADPH fluorescence slope [5] -4.3e-05 | slope [6] 0.00595 | outcome [7] | inhibition [8] -22.9% | inhibition [9] -53.1%
112%: nuclei count [2]
617: cell count [1]

COC(=O)c1[nH]c2ccc(C)cc2c1NC(=O)CN1CCN(C(=O)c2ccccc2)CC1
99.5%: nuclei count [2]
330: cell count [1]
102%: nuclei count [3]
inactive: inhibition [1] -4% | inhibition of aggregation [2] 3% | inhibition [3] -26.1% | fluorescence slope [4] -0.306 | NADPH fluorescence slope [5] -3.3e-05 | slope [6] 0.00437 | outcome [7] | inhibition [8] 18.9% | inhibition [9] 14.6%

COc1ccc(CCN(Cc2cc3cccc(C)c3[nH]c2=O)C(=O)N2CCCC2)cc1OC
inactive: inhibition [1] 2.1% | inhibition of aggregation [2] 8.7% | inhibition [3] 11.6% | fluorescence slope [4] -0.458 | NADPH fluorescence slope [5] -8.2e-05 | slope [6] 0.00488 | outcome [7] | inhibition [8] 10.3% | inhibition [9] 16.5%
207: cell count [1]
91.3%: nuclei count [3]
94.8%: nuclei count [2]
